The labels stand for the following.
B1: tRNA (parent)
chain: GUUCCGUUGGCGUAAUGGUAACGCGUCUCCCUCCUAAGGAGAAGACUGCGGGUUCGAGUCCCGUACGGAACG

Variants at the floor of the assay were thinned out.

In the series the parent is B1. In words: yeast fitness relative to wild type (ratio to wild type); higher = fitter; tRNA-Arg(CCU), competitive growth, 37 C, YPD. Put shortly: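 Variants of the tRNA-Arg(CCU) gene, chemically synthesised with a 3% per-site mutation rate at 69 sites, were placed at the native genomic locus in Saccharomyces cerevisiae. The pooled strains were competed in YPD at 37°C for 24 hours in six parallel replicates. Gene amplicons from the start population and from each end population were read by 100-nucleotide paired-end sequencing. Darwinian fitness relative to wild type came from changes in genotype frequencies; genotypes needed ≥ 100 starting reads, and estimates < 0.5 were set to 0.5.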
On to G12A C30U U47A G67C, for which the yeast fitness was at most 0.5.

Regarding G12C A21U C34U A42U U64A G68U, the yeast fitness was at most 0.5.

Turning to G12A A20C, the yeast fitness worked out at 0.875.

Take G12A A20G: the yeast fitness amounted to 0.923.

G12A C24U G25A C30U C46A: the yeast fitness came out at 0.571.

Consider G12A C46A, for which the yeast fitness was found to be 1.05.

Take G12A U13C C49G U59A: the yeast fitness is at most 0.5.

In the case of G12C A20C C31G U64A, the yeast fitness is at most 0.5.

Turning to G12A U13G, the yeast fitness was 0.869.

Turning to G12C C22G G23A A37C A43C C62G G63A C66G A69G, the yeast fitness is at most 0.5.

As for G12A A20G G48A, the yeast fitness is 0.63.

Consider G12A C33U G39C C66G, for which the yeast fitness is at most 0.5.

For G12A A15G C29G G48A C62U C66U, the yeast fitness is at most 0.5.

For the variant G12A C22G C29U, the yeast fitness turned out to be 0.551.

G12A U28A A40U: the yeast fitness amounted to 0.647.

For the variant G12A U28G U35C, the yeast fitness was at most 0.5.

Regarding G12C A37C A40U C46U, the yeast fitness was found to be 0.59.

Take G12C C24U A40U: the yeast fitness is at most 0.5.

Regarding G12A C34U A37U G41A C55U A69C, the yeast fitness is at most 0.5.

On to G12A U35A G58A G68A, for which the yeast fitness is 0.561.

For the variant G12A C27U A37C A45G, the yeast fitness was at most 0.5.

As to G12A U13A G67U, the yeast fitness turned out to be 0.537.

With G12A C33A, the yeast fitness was 0.644.

G12A U26C C27U C33A A45C C62G A69U: the yeast fitness turned out to be 0.553.

In the case of G12C A20C U47A A70G, the yeast fitness came to 0.755.

As to G12A A40G C46A, the yeast fitness came out at 0.752.

As for G12C C24U C55U G68C, the yeast fitness is 0.55.

On to G12A C49U C66A, for which the yeast fitness was at most 0.5.

With G12A C27U U32A, the yeast fitness amounted to 0.702.

As for G12A G39A G68A, the yeast fitness stood at 0.528.

As to G12A U35A A45C, the yeast fitness was found to be 0.528.

As to G12A G25A U32C, the yeast fitness turned out to be 0.749.

For G12A U35C, the yeast fitness was 0.83.

In the case of G12A G44C C46G, the yeast fitness turned out to be 0.61.

In the case of G12A C22A C24A, the yeast fitness was at most 0.5.

Turning to G12A C24A A36C C61U G67U, the yeast fitness came out at 0.615.

G12A G23A U28G G56C A65U: the yeast fitness came out at 0.762.

Take G12A A45G C62U: the yeast fitness came out at 0.531.

G12A U47G U53A C60A: the yeast fitness was at most 0.5.

With G12A C34A G51U G58A G63U, the yeast fitness was at most 0.5.

Regarding G12C A37G G38A A45U A70G, the yeast fitness was determined as 0.567.

With G12A C31U G52A G56C, the yeast fitness was found to be 0.569.

Regarding G12A A70U, the yeast fitness came out at 0.99.

With G12A A70G, the yeast fitness amounted to 1.02.

Take G12C A21U C34U A69C: the yeast fitness is at most 0.5.

Regarding G12A G50C, the yeast fitness was 0.757.

With G12A G50U, the yeast fitness was 0.842.

Take G12C C24U C46U C49G: the yeast fitness is at most 0.5.

As for G12C A15G C29U A42U U47C C62U, the yeast fitness is at most 0.5.

For G12A C27G U32G C60A, the yeast fitness is at most 0.5.

Take G12A A14G C30G A70U: the yeast fitness is 0.616.

Take G12A A15C C62U C66G: the yeast fitness was at most 0.5.

For G12C C27G G58A, the yeast fitness is at most 0.5.

Take G12A C22U A57U: the yeast fitness is at most 0.5.

Take G12A A21G C34U C62A A69U: the yeast fitness was at most 0.5.

Consider G12A C22G, for which the yeast fitness turned out to be 1.

As to G12A A21G C46G G51A G67C, the yeast fitness was at most 0.5.

As to G12A U26A C31U G48A, the yeast fitness turned out to be 0.711.

On to G12A G41A C60G A65G, for which the yeast fitness came to 0.559.

Take G12A A21G G44A C46U A69C: the yeast fitness was 0.507.

With G12A A20C C29A, the yeast fitness was at most 0.5.

Turning to G12A C29U G56C, the yeast fitness was at most 0.5.

With G12C A20U C22A, the yeast fitness was found to be 0.927.

For G12A G63C, the yeast fitness was 0.704.

For the variant G12C A15U G25A, the yeast fitness worked out at 0.696.

As for G12C A21C U26C C60A C61A, the yeast fitness is at most 0.5.

Take G12A U13C C27G C31U C34A: the yeast fitness is at most 0.5.

For G12A U16C C55G A65C, the yeast fitness was at most 0.5.

On to G12C C24G C60A, for which the yeast fitness was at most 0.5.

As for G12C A40G G58C C61G A65C, the yeast fitness was at most 0.5.

Consider G12A U54A, for which the yeast fitness stood at 0.679.

As to G12A U54C, the yeast fitness was found to be 0.797.

As for G12A U16C C27A A70C, the yeast fitness is at most 0.5.

Turning to G12C C22U U28A, the yeast fitness came to 0.52.

In the case of G12A C34G, the yeast fitness turned out to be 0.644.

As to G12A A15G C24A A36U C61U G67U, the yeast fitness came out at 0.761.

For the variant G12C A65C, the yeast fitness is 0.783.

In the case of G12C A65G, the yeast fitness was found to be 0.783.

In the case of G12A A14G, the yeast fitness amounted to 0.958.

Turning to G12A C33G A36C A37G G44A, the yeast fitness was at most 0.5.

Regarding G12A C49A G68A, the yeast fitness is at most 0.5.

G12C A42U: the yeast fitness stood at 0.698.

On to G12A A15G C27A, for which the yeast fitness is at most 0.5.

For the variant G12A A21C G23A C46G U53C, the yeast fitness was at most 0.5.

For the variant G12A A14U A21U U32G A37G A45G C55A, the yeast fitness is at most 0.5.

As for G12A A43G G48C, the yeast fitness was found to be 0.568.

Consider G12A A21G G39A A45G G50A A69U, for which the yeast fitness is at most 0.5.

Take G12A C30U C46G: the yeast fitness is at most 0.5.

Regarding G12A C22G C27A, the yeast fitness amounted to 0.663.

As to G12A U16A G39C U54C C55U, the yeast fitness is at most 0.5.

Take G12A U19A G41A A42G G58U G63C: the yeast fitness is at most 0.5.

As for G12A G48A, the yeast fitness stood at 0.819.

On to G12A G25A C27U, for which the yeast fitness stood at 0.596.

On to G12C C27U, for which the yeast fitness was 0.805.

In the case of G12A A37U A42C, the yeast fitness was determined as 0.559.

G12A U26A C31G: the yeast fitness came to 0.541.

In the case of G12C C24G C27U A43U G67A, the yeast fitness was at most 0.5.

In the case of G12A A37U, the yeast fitness amounted to 0.653.

Turning to G12A C24G C62G, the yeast fitness was at most 0.5.

On to G12A C31U C61U A70G, for which the yeast fitness was determined as 0.541.

Consider G12A U13G U19C A21G C49U G52A U59G, for which the yeast fitness was determined as 0.525.

In the case of G12A C33A U54G A70C, the yeast fitness came out at 0.541.

Consider G12A U64C, for which the yeast fitness turned out to be 0.921.

Consider G12A C31U C61G, for which the yeast fitness was found to be 0.543.

Consider G12A C49U C62A, for which the yeast fitness is 0.625.

For G12A C27G A43U, the yeast fitness turned out to be 0.53.

As to G12A A21G A40U G67U, the yeast fitness is at most 0.5.

Regarding G12C C27G C30G, the yeast fitness was at most 0.5.

G12C C22G G23A C55A: the yeast fitness was at most 0.5.

As for G12A G52C, the yeast fitness was found to be 0.668.

Take G12A C55A: the yeast fitness came to 0.6.

Consider G12A C55G, for which the yeast fitness was determined as 0.639.

In the case of G12A A14C C31G A65C, the yeast fitness is at most 0.5.

Consider G12A A15C G58C, for which the yeast fitness was at most 0.5.

In the case of G12A A15U G17A, the yeast fitness is at most 0.5.

Turning to G12A U13A A42C A70U, the yeast fitness was at most 0.5.

In the case of G12C A43G G63A, the yeast fitness was determined as 0.556.

For the variant G12A A20G A21U A40G, the yeast fitness was at most 0.5.

With G12A C24G C29A, the yeast fitness is at most 0.5.

For the variant G12A U59C, the yeast fitness amounted to 0.993.

Turning to G12A C61A G67A, the yeast fitness was at most 0.5.

Turning to G12C A36C G50A, the yeast fitness is at most 0.5.

Regarding G12A C27U A36C A42U C46U, the yeast fitness is at most 0.5.

On to G12C A20C C31G C66A, for which the yeast fitness was at most 0.5.

Regarding G12A U13A G41C A45C C66U, the yeast fitness was at most 0.5.

Take G12A C24A U26G A43C C62G G63A C66G A69G: the yeast fitness is at most 0.5.

For G12A A20G U28A C55A G56A, the yeast fitness was 0.537.

As for G12A G17C C46U, the yeast fitness was at most 0.5.

For G12C A20U G25A A36G C46A U54A A70U, the yeast fitness is at most 0.5.

For the variant G12A C24A C34A C49A G63U G67A, the yeast fitness was at most 0.5.

As for G12A U16C C27A U54A, the yeast fitness is at most 0.5.

G12A U35C C66U: the yeast fitness turned out to be 0.614.

In the case of G12A A14U C66A A70G, the yeast fitness is at most 0.5.

For G12A G58C G63A, the yeast fitness came out at 0.615.

Take G12C A15C U19A C34U C49A A65U: the yeast fitness was at most 0.5.

For G12A A21C C31U, the yeast fitness is at most 0.5.

Consider G12A U19C C34G C66U A69U, for which the yeast fitness is 0.59.

As to G12C A21C C60A, the yeast fitness is at most 0.5.

Take G12A C49A U54A: the yeast fitness is at most 0.5.

G12C C22U C31A C60G: the yeast fitness is at most 0.5.

Consider G12A U47A G63A A69U, for which the yeast fitness came out at 0.554.

For G12C C22U A43C, the yeast fitness came out at 0.615.

As to G12A A21G C46G G51A A69U, the yeast fitness is at most 0.5.

Take G12C A20G C34U C49G: the yeast fitness came to 0.711.

G12A A42G C66G G67C: the yeast fitness was at most 0.5.

As for G12A A14G C24G C31U C55A, the yeast fitness was at most 0.5.

Consider G12A G44C A65G, for which the yeast fitness worked out at 0.649.

Consider G12A U35C G48C, for which the yeast fitness is at most 0.5.

With G12A C24G U35A A36G A40C G67A, the yeast fitness was at most 0.5.

G12A C22G A43G C55A: the yeast fitness was at most 0.5.

G12C A14G G25A G41C U54G A65G G68U A70C: the yeast fitness came to 0.545.

Regarding G12C A37C A40U C46U G63A, the yeast fitness is at most 0.5.

As to G12A U13C C33U C34U A42C G50A, the yeast fitness is at most 0.5.

For the variant G12A G51C C62A, the yeast fitness was at most 0.5.

As for G12A U32C A40C G51A, the yeast fitness is at most 0.5.

For G12C A43C C61G, the yeast fitness is at most 0.5.

On to G12A C29A A45U, for which the yeast fitness is 0.531.

For the variant G12A C29G, the yeast fitness stood at 0.61.

Consider G12A C29A, for which the yeast fitness was 0.652.

Turning to G12A U13G C61U G67C, the yeast fitness was found to be 0.678.

As to G12A C31A G38C A65G, the yeast fitness is at most 0.5.

For G12C A43U, the yeast fitness amounted to 0.892.

For the variant G12A U16G G48A G68A, the yeast fitness was 0.705.

Consider G12A C33U A36C C55G, for which the yeast fitness is at most 0.5.

As for G12A C55U G63C, the yeast fitness was at most 0.5.

For the variant G12A A21G C34U G67U, the yeast fitness is at most 0.5.

On to G12A A40C C66U, for which the yeast fitness was determined as 0.532.

Values taken from the RNAGym collection of RNA variant scans (doi:10.1126/science.aae0568).
